From ChEMBL document CHEMBL3860028, “Bioactive Phenanthrene and Bibenzyl Derivatives from the Stems of Dendrobium nobile” (J Nat Prod, 2016)
Values after ≈ are worked out from the molar mass of the structure shown.

Key:
[1] = Cytotoxicity against human MCF7 cells assessed as decrease in cell viability after 6 days by MTT assay; type: functional, cell-based; conditions: MCF7, 144 h
Summary of the method: (§1)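 Cell lines from College of Pharmacy, Hebei University, grown in DMEM with 5% fetal bovine serum at 37 °C under 5% CO2. Viability read by MTT method, IC50 values derived. Epirubicin served as positive control.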

Colletotrichum truncatum = assay: Antifungal activity against Colletotrichum capsici after 4 to 14 days by serial dilution method; type: functional
Summary of the method: (§2)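 Fungal strains kept on potato dextrose agar. Antifungal activity tested following NCCLS recommendations, with MIC values as the read-out. Prochloraz served as positive control.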

[2] = Antifungal activity against Phytophthora parasitica var. nicotianae after 4 to 14 days by serial dilution method; type: functional; summary of the method: as §2
[3] = Antifungal activity against Bipolaris oryzae after 4 to 14 days by serial dilution method; type: functional
Summary of the method: (§3)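 Fungus maintained on potato dextrose agar. Antifungal activity determined as MIC following NCCLS (National […] for Clinical Laboratory Standards) recommendations, with prochloraz as the reference antifungal.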

[4] = Antifungal activity against Pestallozzia theae after 4 to 14 days by serial dilution method; type: functional; summary of the method: as §2
[5] = Cytotoxicity against human A549 cells assessed as decrease in cell viability after 6 days by MTT assay; type: functional, cell-based; conditions: A549, 144 h; summary of the method: as §1
[6] = Antifungal activity against Diaporthe medusaea nitschke after 4 to 14 days by serial dilution method; type: functional; conditions: Diaporthe rudis; summary of the method: as §2
[7] = Antifungal activity against Ceratocystis paradoxa moreau after 4 to 14 days by serial dilution method; type: functional; conditions: Thielaviopsis; summary of the method: as §2
[8] = Cytotoxicity against human HeLa cells assessed as decrease in cell viability after 6 days by MTT assay; type: functional, cell-based; conditions: 144 h; summary of the method: as §1
[9] = Antifungal activity against Exserohilum turcicum after 4 to 14 days by serial dilution method; type: functional; conditions: Setosphaeria turcica; summary of the method: as §2
Alternaria brassicicola = assay: Antifungal activity against Alternaria brassicicola after 4 to 14 days by serial dilution method; type: functional; summary of the method: as §2
Alternaria citri = assay: Antifungal activity against Alternaria citri after 4 to 14 days by serial dilution method; type: functional; summary of the method: as §3

SMILES	IC50 [1]	MIC (Colletotrichum truncatum)	MIC [2]	MIC [3]	MIC [4]	IC50 [5]	MIC [6]	MIC [7]	IC50 [8]	MIC [9]	MIC (Alternaria brassicicola)	MIC (Alternaria citri)
COc1cc(O)cc2ccc3cccc(O)c3c12 [MOSCATIN]	> 10 µM	> 400 µM	> 400 µM	> 400 µM	> 400 µM	> 10 µM	> 400 µM	> 400 µM	> 10 µM	> 400 µM	> 400 µM	> 400 µM
COc1cc(O)c2c(c1)CCc1cc(O)c(-c3cc4cccc(O)c4c4c(OC)cc(O)cc34)cc1-2	> 10 µM	> 400 µM	> 400 µM	> 400 µM	> 400 µM	> 10 µM	> 400 µM	> 400 µM	> 10 µM	> 400 µM	> 400 µM	> 400 µM
COc1cc(O)c2c(c1)CCc1cc(O)c(-c3c(O)c4cccc(O)c4c4c(OC)cc(OC)cc34)cc1-2	> 10 µM	> 400 µM	> 400 µM	> 400 µM	> 400 µM	> 10 µM	> 400 µM	> 400 µM	> 10 µM	> 400 µM	> 400 µM	> 400 µM
COc1cc2c(c(OC)c1O)-c1ccc(O)cc1CC2 [FLAVANTHRIDIN]	> 10 µM	> 400 µM	> 400 µM	> 400 µM	> 400 µM	> 10 µM	> 400 µM	> 400 µM	> 10 µM	> 400 µM	> 400 µM	> 400 µM
COc1cc(O)c2c(c1)CCc1cc(O)ccc1-2 [LUSIANTHRIDIN]	> 10 µM	> 400 µM	> 400 µM	> 400 µM	> 400 µM	> 10 µM	> 400 µM	> 400 µM	> 10 µM	> 400 µM	> 400 µM	> 400 µM
COc1cc(O)cc(CCc2cccc(O)c2)c1 [BATATASIN III]	> 10 µM	102 µM (≈ 25 µg/mL)	205 µM (≈ 50.1 µg/mL)	102 µM (≈ 25 µg/mL)	205 µM (≈ 50.1 µg/mL)	> 10 µM	205 µM (≈ 50.1 µg/mL)	102 µM (≈ 25 µg/mL)	> 10 µM	102 µM (≈ 25 µg/mL)	102 µM (≈ 25 µg/mL)	102 µM (≈ 25 µg/mL)
CCCN(CCOc1c(Cl)cc(Cl)cc1Cl)C(=O)n1ccnc1 [PROCHLORAZ]		33.3 µM (≈ 12.5 µg/mL)	133 µM (≈ 50.2 µg/mL)	133 µM (≈ 50.2 µg/mL)	66.7 µM (≈ 25.1 µg/mL)		133 µM (≈ 50.2 µg/mL)	66.7 µM (≈ 25.1 µg/mL)		33.3 µM (≈ 12.5 µg/mL)	33.3 µM (≈ 12.5 µg/mL)	66.7 µM (≈ 25.1 µg/mL)
COC1=CC(=O)C[C@@]2(CCc3cccc(O)c32)C1=O	9.4 µM	> 400 µM	> 400 µM	> 400 µM	> 400 µM	9.9 µM	> 400 µM	> 400 µM	9.8 µM	> 400 µM	> 400 µM	> 400 µM
COC1=CC(=O)C[C@]2(CCc3cccc(O)c32)C1=O	9.4 µM	> 400 µM	> 400 µM	> 400 µM	> 400 µM	9.9 µM	> 400 µM	> 400 µM	9.8 µM	> 400 µM	> 400 µM	> 400 µM
COc1cc(O)c2c(c1)CCc1cc(Oc3cc(OC)c(O)c4c3CCc3cc(O)ccc3-4)ccc1-2	> 10 µM	> 400 µM	> 400 µM	> 400 µM	> 400 µM	> 10 µM	> 400 µM	> 400 µM	> 10 µM	> 400 µM	> 400 µM	> 400 µM
COc1cc(O)cc(CCc2ccc(O)c(OC)c2)c1 [GIGANTOL]	> 10 µM	91.2 µM (≈ 25 µg/mL)	365 µM (≈ 100 µg/mL)	182 µM (≈ 50 µg/mL)	91.2 µM (≈ 25 µg/mL)	> 10 µM	91.2 µM (≈ 25 µg/mL)	91.2 µM (≈ 25 µg/mL)	> 10 µM	182 µM (≈ 50 µg/mL)	182 µM (≈ 50 µg/mL)	91.2 µM (≈ 25 µg/mL)
COC1=CC(=O)C[C@H]2CCc3cccc(O)c3[C@@]12O	> 10 µM	> 400 µM	> 400 µM	> 400 µM	> 400 µM	> 10 µM	> 400 µM	> 400 µM	> 10 µM	> 400 µM	> 400 µM	> 400 µM
O=C1C=CC(=O)C2=C1CCc1cc(O)ccc12	> 10 µM	> 400 µM	> 400 µM	> 400 µM	> 400 µM	> 10 µM	> 400 µM	> 400 µM	> 10 µM	> 400 µM	> 400 µM	> 400 µM
COc1c(O)cc2ccc3c(OC)c(O)ccc3c2c1OC	> 10 µM	> 400 µM	> 400 µM	> 400 µM	> 400 µM	> 10 µM	> 400 µM	> 400 µM	> 10 µM	> 400 µM	> 400 µM	> 400 µM
COc1cc(O)cc(CCc2ccccc2)c1	> 10 µM	110 µM (≈ 25 µg/mL)	219 µM (≈ 50.1 µg/mL)	110 µM (≈ 25 µg/mL)	219 µM (≈ 50.1 µg/mL)	> 10 µM	219 µM (≈ 50.1 µg/mL)	110 µM (≈ 25 µg/mL)	> 10 µM	110 µM (≈ 25 µg/mL)	> 400 µM	110 µM (≈ 25 µg/mL)
COc1cc(O)cc2ccc3c(-c4c(O)cc(OC)c5c4ccc4cccc(O)c45)ccc(O)c3c12	> 10 µM	> 400 µM	> 400 µM	> 400 µM	> 400 µM	> 10 µM	> 400 µM	> 400 µM	> 10 µM	> 400 µM	> 400 µM	> 400 µM
COc1c(O)cc2ccc3cc(O)ccc3c2c1OC [NUDOL]	> 10 µM	> 400 µM	> 400 µM	> 400 µM	> 400 µM	> 10 µM	> 400 µM	> 400 µM	> 10 µM	> 400 µM	> 400 µM	> 400 µM
COc1cc(O)c2c(c1)CCc1cccc(O)c1-2	> 10 µM	> 400 µM	> 400 µM	> 400 µM	> 400 µM	> 10 µM	> 400 µM	> 400 µM	> 10 µM	> 400 µM	> 400 µM	> 400 µM
COC1=CC(=O)C[C@H]2CC(=O)c3cccc(O)c3[C@@]12O	> 10 µM	> 400 µM	> 400 µM	> 400 µM	> 400 µM	> 10 µM	> 400 µM	> 400 µM	> 10 µM	> 400 µM	> 400 µM	> 400 µM
Oc1cccc(CCc2cc(O)cc(O)c2)c1	> 10 µM	109 µM (≈ 25 µg/mL)	218 µM (≈ 50.1 µg/mL)	109 µM (≈ 25 µg/mL)	217 µM (≈ 50.1 µg/mL)	> 10 µM	217 µM (≈ 50.1 µg/mL)	109 µM (≈ 25 µg/mL)	> 10 µM	109 µM (≈ 25 µg/mL)	> 400 µM	109 µM (≈ 25 µg/mL)
COc1cc(O)c2c(c1-c1c(OC)cc(O)c3c1CCc1cc(O)ccc1-3)CCc1cc(O)ccc1-2	> 10 µM	> 400 µM	> 400 µM	> 400 µM	> 400 µM	> 10 µM	> 400 µM	> 400 µM	> 10 µM	> 400 µM	> 400 µM	> 400 µM
COc1cc(CCc2cc(O)cc(O)c2)ccc1O [TRISTIN]	> 10 µM	96.2 µM (≈ 25 µg/mL)	385 µM (≈ 100 µg/mL)	96.2 µM (≈ 25 µg/mL)	96.2 µM (≈ 25 µg/mL)	> 10 µM	192 µM (≈ 50.1 µg/mL)	96.2 µM (≈ 25 µg/mL)	> 10 µM	385 µM (≈ 100 µg/mL)	192 µM (≈ 50.1 µg/mL)	96.2 µM (≈ 25 µg/mL)
COC1=CC(=O)c2c(ccc3cc(O)c(O)cc23)C1=O	> 10 µM	> 400 µM	> 400 µM	> 400 µM	> 400 µM	> 10 µM	> 400 µM	> 400 µM	> 10 µM	> 400 µM	> 400 µM	> 400 µM
COc1cc2c(c(O)c1OC)-c1ccc(O)cc1CC2 [EPHEMERANTHOL A]	> 10 µM	> 400 µM	> 400 µM	> 400 µM	> 400 µM	> 10 µM	> 400 µM	> 400 µM	> 10 µM	> 400 µM	> 400 µM	> 400 µM
COc1cc(O)c2c(c1)CCc1cc(O)c(-c3c(OC)cc4c(c3O)-c3ccc(O)cc3CC4)cc1-2	> 10 µM	> 400 µM	> 400 µM	> 400 µM	> 400 µM	> 10 µM	> 400 µM	> 400 µM	> 10 µM	> 400 µM	> 400 µM	> 400 µM
